Screening data deposited in PubChem BioAssay by several laboratories.
MPTP inh – mitochondrial permeability transition pore inhibitors, primary screen, biochemical, isolated mouse mitochondria, absorbance | Ca2+ swelling absorbance, 30 min | inhibition, % at 10 µM | 360,000 compounds, 1.4% hits;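 active = inhibition of 50% or more, scaled per plate between neutral and stimulator controls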;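 also: 0% = DMSO wells given calcium and 100% = 1 mM EGTA wells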
T cruzi inh – inhibitors of intracellular T. cruzi growth, primary screen, luminescence, NIH3T3 host cells; T. cruzi beta-gal in NIH3T3, 90 h; inhibition, % (test concentration not listed); 300,000 compounds, 1.4% hits;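 active = mean inhibition across valid replicates above about 55%, limit read from the data; inconclusive = mean below that limit but half or more replicates reach it; inactive = mean below it, under half of replicates reach it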;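 also: signal also drops with host cell toxicity which is not excluded here; 0% = plate median of DMSO wells and 100% = zero luminescence signal; higher percent means less beta-gal luminescence so fewer parasites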
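Incubation – ≥90 h infection period, 3 h prior cell attachment · System – NIH/3T3 fibroblasts plus reporter T. cruzi · Doses – compound pinned at 50 nL/well, DMSO · Read-out basis – percent inhibition of parasite-derived β-gal signal · Signal – luminescent β-galactosidase signal after 60 min lysis · Also added – 5000 T. cruzi trypomastigotes/well · Medium – Low-serum DMEM with 2% FBS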
L major viab – Leishmania major promastigote growth inhibition, primary screen | Leishmania major promastigotes, resazurin fluorescence viability | inhibition, % at 10 µM | 200,000 compounds, 9% hits | AID 1063, 2008; in the data active = inhibition above about 50%;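 also: promastigotes grown with compound for 44 hours at 28 °C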
Redox H2O2 prof – compounds producing H2O2 with reducing agent – biochemical, NIH compound library profiling, artefact control for MLSCN library redox annotation, primary screen; 200,000 compounds, 0.03% hits; activation, % at 10 µM; DTT-dependent redox cycling H2O2, phenol red/HRP absorbance; 100% = 100 µM peroxide control, 0% = buffer;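 active = activation of at least 50% relative to the plate's high and low controls in the primary single-dose screen; inactive = activation below 50%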;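 also: compound incubated with DTT at 0.8 mM final as the reducing agent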
Lipid droplet – inhibitors of hepatocyte lipid droplet formation, primary screen, imaging, high-throughput imaging, BODIPY stain | inhibition, % at 6.5 µM | AML12 mouse hepatocytes, oleate lipid droplets | 240,000 compounds, 0.4% hits | AID 1656, 2009;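 active = lipid droplet intensity inhibited by at least 50%, with more than 500 cells counted; inconclusive = wells with under 300 cells, treated as cytotoxic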
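Material: mouse AML12 hepatocyte cell line, fixed after treatment; Timing: compound with oleate, overnight; Technique: high-content imaging of BODIPY-stained droplets and DAPI nuclei; Probe or stimulus: oleate, 100 µM final; Dosing: compound at 6.5 µM only.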
MPTP counter – fluorescence retest of MPTP screen hits in isolated mitochondria, single concentration | shares compounds with MPTP inh | membrane potential, Rhodamine 123 fluorescence | inhibition, % at 10 µM | 5,000 compounds, 78% hits; in the data active = inhibition above about 22%;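 also: 0% = DMSO vehicle and 100% = positive control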
MPTP swell DR – mitochondrial permeability transition pore inhibitors, dose response, biochemical, absorbance, uHTS hits; isolated mitochondria swelling; 780 compounds, 58% hits; shares compounds with MPTP inh; IC50, µM; in the data active = IC50 below about 20 µM
MPTP cs DR – fluorescent counter-screen in isolated mitochondria, dose response, counter-screen for MPTP inhibitor project, biochemical, fluorescence, uHTS hits; shares compounds with MPTP inh; isolated mitochondria counterscreen, fluorescence read-out; IC50, µM; 780 compounds, 49% hits; in the data active = IC50 below about 80 µM
Active calls of the source: *; ? = inconclusive; . = no result given. Only a selection was taken, and hits are over-represented in it overall.

SMILES | MPTP inh | T cruzi inh | L major viab | Redox H2O2 prof | Lipid droplet | MPTP counter | others
O=C(Cc1ccc(NC(=O)C2CCN(C(=O)C3CCC3)CC2)cc1)Nc1ccc(C(=O)N2CCOCC2)cc1 | 0 | . | . | . | . | .
N#C/C(=N\Nc1ccc(Cl)cc1)C(=O)c1ccsc1 | 72* | -33 | . | . | 12 | 90*
COc1ccc2nc(SCCC(=O)O)cc(C)c2c1 | 1 | 8 | . | . | 6 | .
Fc1ccc(-[n+]2nc(Nc3ccccc3)sc2-c2c(Cl)cccc2Cl)cc1 | 39 | 42 | . | . | -18 | .
COc1ccc(-c2noc(COC(=O)c3ccco3)n2)cc1OC | -2 | . | . | . | . | .
O=C(NCc1csc2ccccc12)Nc1cc(Cl)cc(Cl)c1 | 86* | 44 | . | . | 24 | 76*
CC(=O)C(=Cc1ccc(-c2ccccc2)cc1)C(=O)c1ccccc1 | -3 | . | . | . | . | .
CN(CC(=O)Nc1ccc(Cl)cc1)CC(=O)Nc1ccc(C(N)=O)cc1 | 0 | 0 | 1 | 0 | 37 | .
CCOc1ccc(OCC(=O)OCC(=O)N2CCN(S(=O)(=O)c3ccc(C)cc3C)CC2)cc1 | 0 | . | . | . | . | .
Fc1ccc(NC(=S)Nc2cc(Cl)ccc2Cl)cc1 | 58* | -13 | 6 | 0 | -6 | 78*
O=[N+]([O-])c1cccc(-c2nc(-c3ccccc3)c(-c3cccs3)[nH]2)c1 | -12 | 23 | 14 | 5 | . | .
CN1CCC(=O)N([C@H](COc2ccccc2)Cc2ccccc2)CC1 | 1 | -16 | . | . | . | .
Cc1ccc(NC(=O)COc2ccccc2CNC(C)(C)CC(C)(C)C)cc1 | 50* | 61* | 100* | 0 | 1 | 34*
Cc1ccc(/C=N/N2C(=S)SC(C)(C)C2N(O)C(=O)Nc2ccc([N+](=O)[O-])cc2)cc1 (stereo not drawn) | 91* | 25 | 41 | 2 | . | 87*
CNCCCC1Sc2ccccc2Oc2ccccc21 (stereo not drawn) | 79* | 17 | 100* | 1 | 2 | -5 | MPTP swell DR=5.1*;MPTP cs DR=>80
CN1/C(=C\C(=O)COC(=O)c2ccco2)C(C)(C)c2ccccc21 | 0 | -4 | 13 | -3 | -8 | .
N#C/C(=C\c1cccnc1)c1nc2ccccc2[nH]1 | 2 | 10 | . | . | -38 | .
CC(=O)c1c(COC(=O)c2ccccc2Cl)nc2ccccc2[n+]1[O-] | 0 | -2 | . | . | 6 | .
C/C(N)=C(/C#N)C(=O)COC(=O)CCCNC(=O)c1ccc(Cl)cc1 | -1 | -6 | 0 | 0 | -18 | .
COc1ccc(N2C(=O)C(CC(N)=O)N(NC(=O)CCc3ccccc3)C2=O)cc1 (stereo not drawn) | 0 | 5 | -7 | 2 | -24 | .
O=C(Nc1cccnc1)Nc1ccc(Br)cc1Cl | 58* | 1 | -2 | 0 | 0 | 80*
CCCCNC(=O)N1c2ccccc2CC1C (stereo not drawn) | 0 | -2 | 1 | 1 | -8 | .
CCOC(=O)N(C)C[C@H]1OCc2cnnn2CCCC(=O)N([C@H](C)CO)C[C@H]1C | 0 | . | . | . | . | .
O=C(Nc1ccccc1)Nc1ccc(S(=O)(=O)N2CCCCC2)cc1 | 99* | -5 | 82* | 1 | -8 | 89*
COc1ccc(OC)c(NC(=O)CSc2ncnc3c2cnn3-c2ccccc2Cl)c1 | 84* | 15 | 25 | 2 | -27 | 82*
SMILES | MPTP inh | T cruzi inh | L major viab | Redox H2O2 prof | Lipid droplet | MPTP counter | others
COc1cccc2[nH]c3c(N4CCC5(CC4)OCCO5)ncnc3c12 | 2 | 13 | . | . | 8 | .
COc1ccc(/C=N/NC(=O)CN(CCc2ccccc2)S(=O)(=O)c2ccc(NC(C)=O)cc2)cc1OC | -2 | 3 | 32 | 0 | 11 | .
CC12CCC(C(=O)N/N=C/c3ccc(O)cc3)(OC1=O)C2(C)C (stereo not drawn) | 1 | -1 | . | . | -8 | .
Cc1nn(-c2ccccc2)nc1C(=O)Nc1nnc(C(F)(F)F)s1 | 73* | -13 | . | . | 2 | 79*
CC(C)(C)c1ccc(OCC(=O)Nc2ccncc2)cc1 | 105* | -3 | . | . | 0 | 74*
COc1ccc(-c2nc(C(N)=O)c3[nH]c(=O)n(-c4ccccc4OC)c3n2)c(OC)c1 | 0 | -2 | 6 | -2 | . | .
CCN1/C(=C/c2sc(-c3ccccc3C)c[n+]2C)Sc2ccccc21 | 95* | 66* | 100* | -1 | -200 | 107*
Cc1cccc(CN2CCCC(C(=O)N3CCCCC3)C2)c1 (stereo not drawn) | 1 | 25 | . | . | -8 | .
CCOC(=O)c1ccc(NC(=S)NCCc2ccc(F)cc2)cc1 | 85* | -26 | 22 | -1 | -5 | 79*
O=C(CN1CCOCC1)NN1CC(=O)N(c2ccc(Cl)cc2)CC1=O | 2 | -11 | . | . | 7 | .
Cc1sc2ncnc(N3CCN(S(=O)(=O)c4ccc(Br)cc4)CC3)c2c1C | 93* | -1 | . | . | -44 | 110*
C=C(C)Cc1c(C)c(C#N)c2[nH]c3ccccc3n2c1=O | 3 | 43 | . | . | -1 | .
Cc1ccc2[nH]c3c(=O)n(CCN4CCNCC4)cnc3c2c1 | 0 | 2 | -3 | 0 | -3 | .
CCOC(=O)[C@H]1[C@H]2COc3ccc(C)cc3[C@@H]2N2C(=O)c3ccccc3NC(=O)[C@@]12C | -1 | . | . | . | . | .
Cc1cccc(Nc2nc(-c3ccc(F)cc3)cs2)n1 | 3 | 4 | . | . | 2 | .
O=C(Nc1nc(-c2ccc(Cl)cc2)cs1)NC1CCCCC1 | 92* | 34 | 8 | 0 | -14 | 88*
CC1(C)SC(=S)N(NC(=O)Nc2ccccc2)C1N(O)C(=O)Nc1cccc2ccccc12 (stereo not drawn) | 72* | 26 | 16 | 1 | 0 | 69*
CCc1ccc(S(=O)(=O)c2nnn3c2nc(NCCNC(C)=O)c2ccccc23)cc1 | 65* | -2 | -8 | -1 | 9 | 43*
COC(=O)C1=C(C)N(Cc2ccccc2)C(=NCc2cccc(C(F)(F)F)c2)N[C@H]1c1cccc(C(F)(F)F)c1 | 88* | . | . | . | . | -1
O=C(Nc1ccc(Nc2ccccc2)cc1)c1ccc(Cl)c([N+](=O)[O-])c1 | 67* | 5 | . | . | 6 | 64*
Cc1c(/C=N/NC(=O)CNc2ccccc2)c2ccccn2c1C(=O)c1ccc(Cl)cc1 | 0 | 24 | 8 | 1 | -6 | .
Cc1ccc(N2CC(O)(c3cccs3)[N+]3=C2CCCC3)cc1 (stereo not drawn) | -2 | 7 | 39 | -1 | -19 | .
CN1CCCC1CCOC(C)(c1ccccc1)c1ccc(Cl)cc1 (stereo not drawn) | 81* | . | . | . | . | -11 | MPTP swell DR=6.1*;MPTP cs DR=>80
CC1CCN(CCCCOc2ccc(C(C)(C)C)cc2)CC1 | 54* | -16 | . | . | 7 | 7 | MPTP swell DR=6.8*;MPTP cs DR=13*
